Compound activity: PubChem BioAssay, several laboratories
T cell HTS: modulates CD8 T cell binding to vesicles; 2C CD8+ T cell-vesicle binding, flow cytometry; stronger effect = lower value; response (vesicle binding), % at 7 µM; 0.068% of 330,000 active; AID 2052;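 active = response, share of CD8 T cells binding vesicles, and their 90th percentile fluorescence all below set limits, cut at about 80% in these data, passing the limit was not always enough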;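 also: values below 100% mean blocked vesicle binding to the CD8+ T cells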
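Material: murine 2C transgenic CD8+ T lymphocytes / Also added: QL9-peptide-loaded Drosophila micro-vesicles bearing Ld, ICAM-1 and B7-1 / Schedule: binding step 1.5 h, 37 °C, antibody labelling 20 min, ice / Signal: flow cytometry, PE anti-B7-1 (FL2) versus Alexa647 anti-CD8 (FL8), PFA-fixed / Evaluation: percent CD8+ FL2 mean versus row control / Benchmarks: naked versus QL9-loaded vesicles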
ALR inh: human ALR oxidase inhibition via reduced H2O2; inhibition, % (concentration not given with the values); purified ALR, DTT oxidation, H2O2 HRP-luminol luminescence; AID 485317; 3.8% of 290,000 active; P55789;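 active = mean replicate inhibition above about 79%, with every replicate also reaching it, limit read from the data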
Target sequence (P55789 whole entry, looked up): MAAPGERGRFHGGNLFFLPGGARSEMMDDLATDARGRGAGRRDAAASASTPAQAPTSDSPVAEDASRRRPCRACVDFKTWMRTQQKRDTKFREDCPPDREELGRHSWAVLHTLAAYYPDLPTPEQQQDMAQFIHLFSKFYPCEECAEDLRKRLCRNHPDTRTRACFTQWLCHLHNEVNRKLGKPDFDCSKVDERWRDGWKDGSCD
Glyco luc inh: N-linked glycosylation inhibition; 0.23% of 360,000 active; reporter increase, % at 12.5 µM; D54 ERlucT glycosylation luciferase reporter, 24 h; percent of 100 nM tunicamycin response;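 active = mean luciferase reporter signal, scaled so untreated is 0 and the glycosylation-blocking control 100, at or above a set limit in every replicate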;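 also: luciferase carries N-glycosylation sites so blocking glycosylation raises the light; 0% = median of neutral control wells and 100% = median of 100 nM tunicamycin wells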
Active calls of the source: *; i = inactive; nt = not tested or not shown. The sample as a whole holds a higher share of hits than the screen did.

SMILES	T cell HTS	ALR inh	Glyco luc inh
COc1cc(CC2COC(c3ccc(O)c(OC)c3)C2COC(C)=O)ccc1O (stereo not given)	153	82*	0
CCc1nn(CC(=O)NCCCN2CCN(C)CC2)c(=O)c2cc3sccc3n12	320	-2	1
CC(C)OC(=O)/C(=C/c1ccco1)c1ccccc1	479	nt	0
O=C(CSc1nc(=O)n(CCCN2CCOCC2)c2c1CCCC2)Nc1ccc(F)cc1	379	28	-3
O=C(NNC(=S)Nc1cccc(Cl)c1)c1ccccc1OC(F)F	268	nt	5
O=C(O)CSCC(=O)Nc1ccc(-c2nc3ccccc3s2)cc1	233	99*	-8
C=CCn1c(SCC(=O)c2ccc(OC)cc2)nnc1-c1cc2cccc(OC)c2o1	231	-23	-2
Cc1nc(NS(=O)(=O)c2ccccc2)sc1NC(=O)Nc1ccccc1	490	99*	1
S=c1[nH]nc(COc2ccc3ccccc3c2)o1	158	30	1
COc1c(Br)cc(Br)cc1/C=N/NC(=O)c1ccncc1	699	-3	2
O=C(N/N=C/c1ccccn1)c1ccc(N/N=C/c2ccccn2)cc1	462	99*	-1
Cc1oc(-c2cccc(Cl)c2)nc1CS(=O)(=O)CC(=O)NCCCN1CCOCC1	638	48	-1
COc1cc(C[C@@H](C)[C@@H](C)Cc2ccc(O)c(OC)c2)ccc1O	328	50	-1
COc1ccc(S(=O)(=O)NC(C)C(=O)NCc2cccnc2)cc1C (stereo not given)	275	-1	0
CN(C)CCCN1c2ccccc2Sc2ccc(Cl)cc21	209	98*	3
O=S(=O)(c1ccc(Oc2ccc(S(=O)(=O)N(CCO)CCO)cc2)cc1)N(CCO)CCO	193	-9	3
Cc1nn(C)c(-c2n[nH]c(=S)n2-c2ccccc2)c1Cl	262	nt	-2
Cc1ccc(-c2csc(NC(=O)CSc3nc(C)cc(=O)[nH]3)n2)cc1	551	99*	nt
Cc1ccc(SCC(=O)O/N=C(\N)c2ccc([N+](=O)[O-])cc2)cc1	207	98*	22
O=C(NN=Cc1ccc(F)c(F)c1)c1ccc(NS(=O)(=O)c2cccs2)cc1	476	-2	0
CCSc1nnc(-c2ccccc2N=Cc2c(C)[nH]n(-c3ccccc3)c2=O)c(=O)[nH]1	266	95*	2
Cc1ccccc1-c1nc(CS(=O)(=O)CC(=O)NCCN2CCOCC2)c(C)o1	576	22	2
Cc1cccc(C)c1-n1c(SCC(=O)N2CC(=O)Nc3ccccc32)nc2ccccc2c1=O	92	-8	-3
O=C(O)c1ccc(N=N/C(=N\Nc2ccc(C(=O)O)cc2)c2ccccc2)cc1	611	98*	1
CCC(CC)CN1CCC(CN2C(=S)NC[C@@H]2CC(C)C)CC1	nt	nt	2
SMILES	T cell HTS	ALR inh	Glyco luc inh
COc1ccc(-n2c(SCC(=O)Nc3ccc(Br)cc3)nc(O)cc2=O)cc1	336	99*	-1
CCOC(=O)N1CCN(C(=O)CS(=O)Cc2nc(-c3cccc(C)c3)oc2C)CC1 (stereo not given)	547	99*	0
COc1ccccc1NC(=O)CCc1nnc2ccc(N3CCN(C)CC3)nn12	527	-2	1
Cc1ccn2c(Nc3ccccc3C)c(-c3ccccn3)nc2c1	227	nt	9
CC1CCC(C(C)C)C2=C1C(C#N)(C#N)C(C#N)(C#N)C(c1ccccc1)N2 (stereo not given)	187	94*	-1
Cn1ncc(Cl)c1C(=O)N1CCN(c2ccc(Cl)c(Cl)c2)CC1	296	-7	-3
COc1cccc(CCC(=O)Nc2cc3c(cc2C(=O)O)OCCCO3)c1OC	407	7	0
COc1ccc(C(=O)/C=C/c2ccccc2)c(OC)c1	319	52	9
O/N=C/c1ccc2cccc(OCc3ccccc3)c2n1	225	-8	-5
C/C(=N\NS(=O)(=O)c1ccc([N+](=O)[O-])cc1)c1cccs1	268	62	1
O=C(N/N=C/c1ccc(N2CCOCC2)s1)c1ccc(NS(=O)(=O)c2cccs2)cc1	262	70	1
COc1ccccc1N1CCN(c2ccc3cc(S(=O)(=O)N4CCCCC4)ccc3n2)CC1	221	-6	-12
CCOC(=O)c1sc(NC(=O)CSc2ncn[nH]2)c(C#N)c1C	15*	1	-2
CCOC(=O)CSC1=Nc2ccccc2C2=NC(CC(=O)NCc3ccc(OC)cc3)C(=O)N12 (stereo not given)	314	10	1
O=C(Nc1cc(S(=O)(=O)N2CCOCC2)ccc1N1CCCC1)c1ccc(Cl)cc1	nt	nt	11
Cc1c(-c2ccccc2)c(-c2ccc(OCCN(C)C)cc2)n2ccccc12	nt	nt	1
N#CC1=C(N)Oc2n[nH]c(-c3ccccc3)c2C1c1cccnc1 (stereo not given)	285	16	-1
CCOc1ccc2nc(SC3CC(=O)N(c4ccccc4)C3=O)sc2c1 (stereo not given)	i	6	0
